≈ marks a conversion by molar mass, not a printed value.
Tests used:
[1] = target: T1, Bone morphogenetic protein 1 (Homo sapiens, UniProt P13497); assay: Inhibition of human procollagen C-proteinase expressed in CHO cells by fluorescence assay; assay type: cell-based
T1 sequence (P13497 whole entry): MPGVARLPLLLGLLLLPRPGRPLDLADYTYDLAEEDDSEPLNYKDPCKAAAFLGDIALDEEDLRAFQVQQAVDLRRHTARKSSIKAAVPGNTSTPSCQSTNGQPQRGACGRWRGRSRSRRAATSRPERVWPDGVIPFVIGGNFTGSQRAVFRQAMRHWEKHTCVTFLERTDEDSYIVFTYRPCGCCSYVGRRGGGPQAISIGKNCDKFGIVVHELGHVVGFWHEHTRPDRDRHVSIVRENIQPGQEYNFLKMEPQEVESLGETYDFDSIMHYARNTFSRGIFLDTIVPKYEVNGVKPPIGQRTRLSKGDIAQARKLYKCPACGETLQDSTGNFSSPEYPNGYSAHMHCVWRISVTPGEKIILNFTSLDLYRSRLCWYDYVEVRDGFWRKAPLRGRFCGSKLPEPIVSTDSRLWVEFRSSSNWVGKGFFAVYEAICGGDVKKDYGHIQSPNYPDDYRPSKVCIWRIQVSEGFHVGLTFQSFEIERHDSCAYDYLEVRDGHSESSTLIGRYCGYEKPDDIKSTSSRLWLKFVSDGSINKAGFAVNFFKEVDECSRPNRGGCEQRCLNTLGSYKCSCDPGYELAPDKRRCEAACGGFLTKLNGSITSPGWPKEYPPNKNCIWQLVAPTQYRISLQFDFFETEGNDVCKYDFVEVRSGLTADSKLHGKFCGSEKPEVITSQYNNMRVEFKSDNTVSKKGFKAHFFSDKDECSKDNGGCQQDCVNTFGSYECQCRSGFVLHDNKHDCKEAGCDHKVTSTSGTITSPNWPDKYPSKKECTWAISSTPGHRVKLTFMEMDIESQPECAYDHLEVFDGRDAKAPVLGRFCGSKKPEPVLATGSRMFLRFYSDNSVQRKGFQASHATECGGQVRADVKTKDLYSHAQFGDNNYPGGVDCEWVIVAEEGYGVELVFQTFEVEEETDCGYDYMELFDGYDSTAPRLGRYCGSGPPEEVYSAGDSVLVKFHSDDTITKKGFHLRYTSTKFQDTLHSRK

[2] = Lipophilicity, log D at pH 7.4; assay type: physicochemical; conditions: buffer
[3] = Dissociation constant, pKa of the compound; assay type: physicochemical
[4] = Aqueous solubility in phosphate-buffered saline at pH 7.4 by HPLC; assay type: physicochemical
[5] = target: T1, Bone morphogenetic protein 1; assay: Inhibition of human procollagen C-proteinase assessed as [3H]procollagen turnover by scintillation counting
Fibroblast [6] = assay: Reduction in collagen deposition in human fibroblasts at 10 uM after 8 days by HPLC; assay type: functional; set-up: scale not given: the % may be the effect or the level left
Fibroblast [7] = assay: Reduction in collagen deposition in human fibroblasts after 8 days by HPLC; assay type: functional, cell-based
Zone of skin [8] = assay: Effect on transepidermal penetration in human cadaver skin assessed as TED flux after 24 hrs by LC-MS/MS analysis using [14C]mannitol as receptor fluid; assay type: functional
Method in brief: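 Human cadaver stratum corneum was mounted in a Franz diffusion cell and exposed for 24 h to a solution in 50% aqueous propylene glycol (pH 6.8). Compound reaching the receptor chamber was measured and a flux rate was calculated. Reported as mean ± SEM, n = 6–10.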

[9] = Saturated solubility in propylene glycol-citrate buffer-ethanol; assay type: physicochemical
Zone of skin [10] = assay: Effect on transepidermal penetration in human cadaver skin assessed as TED flux after 24 hrs by LC-MS/MS analysis using [14C]mannitol as receptor fluid in presence of propylene glycol-citrate buffer-ethanol; assay type: functional
Method in brief: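 Human cadaver stratum corneum was mounted in a Franz diffusion cell and exposed for 24 h to a solution in propylene glycol–citrate buffer–ethanol (20:30:50). Receptor-chamber concentration was used to calculate TED flux.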

[11] = target: 3',5'-cyclic-AMP phosphodiesterase 4A (Homo sapiens, UniProt P27815); assay: Inhibition of PDE4A
3',5'-cyclic-AMP phosphodiesterase 4A, sequence (P27815 whole entry): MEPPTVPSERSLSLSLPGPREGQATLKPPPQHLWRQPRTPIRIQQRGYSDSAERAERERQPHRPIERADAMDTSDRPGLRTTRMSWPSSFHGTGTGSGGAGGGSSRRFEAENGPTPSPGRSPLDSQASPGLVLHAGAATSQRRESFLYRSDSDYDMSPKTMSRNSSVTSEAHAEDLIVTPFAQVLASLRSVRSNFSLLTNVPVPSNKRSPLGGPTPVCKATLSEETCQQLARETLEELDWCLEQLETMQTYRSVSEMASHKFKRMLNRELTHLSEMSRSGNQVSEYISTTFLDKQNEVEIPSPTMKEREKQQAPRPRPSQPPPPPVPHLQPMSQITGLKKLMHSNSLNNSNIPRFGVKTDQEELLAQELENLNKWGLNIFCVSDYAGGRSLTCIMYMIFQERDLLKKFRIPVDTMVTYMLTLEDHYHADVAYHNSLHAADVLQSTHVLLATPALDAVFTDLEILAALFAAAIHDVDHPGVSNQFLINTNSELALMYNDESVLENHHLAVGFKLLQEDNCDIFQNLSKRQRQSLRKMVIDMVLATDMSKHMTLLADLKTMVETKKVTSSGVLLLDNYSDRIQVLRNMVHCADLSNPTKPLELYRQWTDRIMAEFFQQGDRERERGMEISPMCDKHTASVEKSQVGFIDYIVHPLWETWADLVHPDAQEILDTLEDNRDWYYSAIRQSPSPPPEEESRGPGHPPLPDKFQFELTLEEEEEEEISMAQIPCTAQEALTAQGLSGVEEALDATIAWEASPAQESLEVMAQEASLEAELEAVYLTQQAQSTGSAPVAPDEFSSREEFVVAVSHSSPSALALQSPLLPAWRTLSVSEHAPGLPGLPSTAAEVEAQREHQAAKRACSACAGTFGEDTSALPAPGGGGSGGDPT

[12] = target: 3',5'-cyclic-AMP phosphodiesterase 4B (Homo sapiens, UniProt Q07343); assay: Inhibition of PDE4B
3',5'-cyclic-AMP phosphodiesterase 4B, sequence (Q07343 whole entry): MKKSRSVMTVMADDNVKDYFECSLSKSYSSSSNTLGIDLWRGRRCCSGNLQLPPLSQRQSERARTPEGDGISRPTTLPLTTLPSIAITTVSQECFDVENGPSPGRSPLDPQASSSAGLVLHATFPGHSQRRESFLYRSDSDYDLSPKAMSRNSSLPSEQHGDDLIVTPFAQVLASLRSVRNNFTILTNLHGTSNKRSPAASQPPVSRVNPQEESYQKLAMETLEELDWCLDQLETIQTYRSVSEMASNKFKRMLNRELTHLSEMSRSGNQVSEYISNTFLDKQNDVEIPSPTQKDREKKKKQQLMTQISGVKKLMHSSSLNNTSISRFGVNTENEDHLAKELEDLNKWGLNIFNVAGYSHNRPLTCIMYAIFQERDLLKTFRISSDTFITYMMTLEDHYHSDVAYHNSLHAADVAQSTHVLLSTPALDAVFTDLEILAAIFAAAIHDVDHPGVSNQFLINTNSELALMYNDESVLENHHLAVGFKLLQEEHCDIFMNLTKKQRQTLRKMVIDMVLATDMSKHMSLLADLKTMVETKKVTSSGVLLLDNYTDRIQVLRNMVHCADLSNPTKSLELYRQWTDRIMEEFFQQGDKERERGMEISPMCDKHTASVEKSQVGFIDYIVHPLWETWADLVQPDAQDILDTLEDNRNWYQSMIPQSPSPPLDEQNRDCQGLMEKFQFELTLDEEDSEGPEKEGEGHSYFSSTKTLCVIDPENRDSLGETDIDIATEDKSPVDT

[13] = target: 3',5'-cyclic-AMP phosphodiesterase 4C (Homo sapiens, UniProt Q08493); assay: Inhibition of PDE4C
3',5'-cyclic-AMP phosphodiesterase 4C, sequence (Q08493 whole entry): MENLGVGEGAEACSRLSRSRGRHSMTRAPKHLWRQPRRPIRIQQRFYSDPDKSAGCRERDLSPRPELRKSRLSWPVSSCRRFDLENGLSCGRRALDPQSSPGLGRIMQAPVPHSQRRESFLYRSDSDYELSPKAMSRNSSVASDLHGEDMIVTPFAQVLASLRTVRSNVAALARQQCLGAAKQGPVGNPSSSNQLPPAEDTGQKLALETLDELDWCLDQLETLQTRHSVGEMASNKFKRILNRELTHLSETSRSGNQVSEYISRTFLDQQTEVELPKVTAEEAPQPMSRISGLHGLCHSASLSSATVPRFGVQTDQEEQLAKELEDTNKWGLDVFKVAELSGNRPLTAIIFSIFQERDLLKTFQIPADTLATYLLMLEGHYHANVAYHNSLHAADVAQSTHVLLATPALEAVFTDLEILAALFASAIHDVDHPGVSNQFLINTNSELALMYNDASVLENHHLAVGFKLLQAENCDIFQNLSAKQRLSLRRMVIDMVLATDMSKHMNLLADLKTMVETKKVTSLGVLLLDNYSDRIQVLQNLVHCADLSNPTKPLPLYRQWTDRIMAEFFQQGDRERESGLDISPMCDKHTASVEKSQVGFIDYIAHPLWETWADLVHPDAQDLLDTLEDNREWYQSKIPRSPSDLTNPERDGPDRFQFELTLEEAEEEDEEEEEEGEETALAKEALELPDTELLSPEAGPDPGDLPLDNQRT

[14] = target: 3',5'-cyclic-AMP phosphodiesterase 4D (Homo sapiens, UniProt Q08499); assay: Inhibition of PDE4D
3',5'-cyclic-AMP phosphodiesterase 4D, sequence (Q08499 whole entry): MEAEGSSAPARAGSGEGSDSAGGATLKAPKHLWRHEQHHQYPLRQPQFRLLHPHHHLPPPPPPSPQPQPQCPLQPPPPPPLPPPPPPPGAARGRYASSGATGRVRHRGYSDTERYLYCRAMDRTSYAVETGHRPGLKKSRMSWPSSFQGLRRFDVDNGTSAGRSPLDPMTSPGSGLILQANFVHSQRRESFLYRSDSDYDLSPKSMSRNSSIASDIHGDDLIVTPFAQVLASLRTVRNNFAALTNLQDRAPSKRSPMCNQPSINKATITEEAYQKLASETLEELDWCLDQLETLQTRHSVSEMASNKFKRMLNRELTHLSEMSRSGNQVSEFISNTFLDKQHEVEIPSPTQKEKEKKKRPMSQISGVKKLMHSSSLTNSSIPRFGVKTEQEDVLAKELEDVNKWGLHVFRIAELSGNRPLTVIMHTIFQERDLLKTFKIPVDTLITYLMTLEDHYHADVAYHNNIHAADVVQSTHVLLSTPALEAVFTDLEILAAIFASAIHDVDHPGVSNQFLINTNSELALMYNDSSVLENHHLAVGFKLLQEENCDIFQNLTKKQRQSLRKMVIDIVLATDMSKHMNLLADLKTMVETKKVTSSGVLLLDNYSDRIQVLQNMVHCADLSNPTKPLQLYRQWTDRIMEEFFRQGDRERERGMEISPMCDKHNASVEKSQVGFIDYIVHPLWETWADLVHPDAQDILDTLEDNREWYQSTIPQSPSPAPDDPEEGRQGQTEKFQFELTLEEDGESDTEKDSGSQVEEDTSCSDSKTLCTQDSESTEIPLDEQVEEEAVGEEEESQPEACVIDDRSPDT

[15] = Metabolic stability in human liver microsomes assessed as half life; assay type: ADME, Microsome
[16] = Metabolic stability in dog liver microsomes assessed as half life; assay type: ADME, Canis lupus familiaris, Microsome
[17] = Metabolic stability in rat liver microsomes assessed as half life; assay type: ADME, Microsome
[18] = Elimination half life in rat at 2 mg/kg, iv administered as single dose; assay type: ADME, organism-based; set-up: dose 2 mg/kg, route intravenous; conditions: in vivo, read-out: beta t1/2 (converted)
Method in brief: (§1)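 Male rats (n = 2) received a single intravenous dose of 2 mg/kg. Plasma sampling gave half-life, clearance and volume of distribution. Concentrations were also followed after dosing against the assay's limit of quantification.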

[19] = Plasma clearance in rat at 2 mg/kg, iv administered as single dose; assay type: ADME, organism-based; set-up: dose 2 mg/kg, route intravenous; method in brief: as §1
[20] = Volume of distribution in rat at 2 mg/kg, iv administered as single dose; assay type: ADME, organism-based; set-up: dose 2 mg/kg, route intravenous; conditions: in vivo; method in brief: as §1
[21] = Elimination half life in dog at 0.5 mg/kg, iv administered as single dose; assay type: ADME, organism-based, Canis lupus familiaris; set-up: dose 0.5 mg/kg, route intravenous; conditions: in vivo, read-out: beta t1/2 (converted)
Method in brief: (§2)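 Male dogs (n = 2) received a single intravenous dose of 0.5 mg/kg or a single oral dose of 2 mg/kg. Plasma concentrations were used to derive half-life, clearance, volume of distribution, Cmax, Tmax and oral bioavailability.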

[22] = Plasma clearance in dog at 0.5 mg/kg, iv administered as single dose; assay type: ADME, organism-based, Canis lupus familiaris; set-up: dose 0.5 mg/kg, route intravenous; method in brief: as §2
[23] = Volume of distribution in dog at 0.5 mg/kg, iv administered as single dose; assay type: ADME, organism-based, Canis lupus familiaris; set-up: dose 0.5 mg/kg, route intravenous; conditions: in vivo; method in brief: as §2
[24] = Cmax in dog at 2 mg/kg, po administered as single dose; assay type: ADME, organism-based, Canis lupus familiaris; set-up: dose 2 mg/kg, route oral; conditions: in vivo; method in brief: as §2
[25] = Tmax in dog at 2 mg/kg, po administered as single dose; assay type: ADME, organism-based, Canis lupus familiaris; set-up: dose 2 mg/kg, route oral; conditions: in vivo; method in brief: as §2
[26] = Oral bioavailability in dog at 2 mg/kg administered as single dose; assay type: ADME, organism-based, Canis lupus familiaris; conditions: in vivo; method in brief: as §2
[27] = Plasma concentration in rat at 2 mg/kg, iv administered as single dose after 2 hrs; assay type: ADME, organism-based; set-up: dose 2 mg/kg, route intravenous; method in brief: as §1
[28] = Drug level in pig skin assessed as steady state concentration at 0.9 mg/ml in 50% aqueous propylene glycol administered tropically after 24 hrs; assay type: ADME, tissue-based, Sus scrofa, Zone of skin; conditions: topical or ocular, read-out: Drug uptake
Method in brief: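 Applied topically to intact pig skin as a 0.9 mg/ml solution in 50% aqueous propylene glycol. Tissue level was measured in the upper dermis as the steady-state concentration at 24 h.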

Stromelysin-1 = Stromelysin-1 (Homo sapiens, UniProt P08254); assay: Inhibition of human MMP3 by fluorescence assay
Stromelysin-1, sequence (P08254 whole entry): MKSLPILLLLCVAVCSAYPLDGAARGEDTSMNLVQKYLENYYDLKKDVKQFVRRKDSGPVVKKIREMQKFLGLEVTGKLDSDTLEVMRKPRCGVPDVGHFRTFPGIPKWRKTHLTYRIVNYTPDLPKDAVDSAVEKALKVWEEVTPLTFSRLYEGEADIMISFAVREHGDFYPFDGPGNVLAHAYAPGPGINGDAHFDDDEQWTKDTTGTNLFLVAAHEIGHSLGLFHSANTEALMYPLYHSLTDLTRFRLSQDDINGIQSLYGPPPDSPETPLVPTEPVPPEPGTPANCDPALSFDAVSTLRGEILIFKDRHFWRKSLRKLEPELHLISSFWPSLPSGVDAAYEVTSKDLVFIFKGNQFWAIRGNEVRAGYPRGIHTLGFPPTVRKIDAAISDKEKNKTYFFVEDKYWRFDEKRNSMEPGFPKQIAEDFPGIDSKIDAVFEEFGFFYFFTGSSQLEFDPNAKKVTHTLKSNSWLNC

## CNC(=O)c1noc([C@H](CCCC2CCCCC2)CC(=O)NO)n1
[1]
  IC50: 0.028 µM

## O=C(C[C@@H](CCCC1CCCCC1)c1nc(C(=O)NCC2CC2)no1)NO
[1]
  IC50: 0.033 µM

## CC(C)NC(=O)c1noc([C@H](CCCC2CCCCC2)CC(=O)NO)n1
[1]
  IC50: 0.021 µM

## CN1CCN(C(=O)c2noc([C@H](CCCC3CCCCC3)CC(=O)NO)n2)CC1
[1]
  IC50: 0.054 µM

## NC(=O)c1noc([C@@H](CCCC2CCCCC2)CC(=O)NO)n1
[1]
  IC50: > 2 µM

## CN(Cc1ccccc1)C(=O)c1noc([C@H](CCCC2CCCCC2)CC(=O)NO)n1
[1]
  IC50: 0.065 µM

## NC(=O)c1coc([C@H](CCCC2CCCCC2)CC(=O)NO)n1
[1]
  IC50: 0.073 µM

## Cc1oc([C@H](CCCC2CCCCC2)CC(=O)NO)nc1C(=O)N(C)C
[1]
  IC50: 0.017 µM

## O=C(C[C@@H](CCCC1CCCCC1)c1nc(C(=O)NCc2ccccc2)no1)NO
[1]
  IC50: 0.057 µM

## O=C(C[C@@H](CCCC1CCCCC1)c1nc(C(=O)N2CCOCC2)no1)NO
[1]
  IC50: 0.025 µM

## O=C(O)CNC(=O)c1noc([C@H](CCCC2CCCCC2)CC(=O)NO)n1
[1]
  IC50: 0.021 µM

## NC(=O)c1noc([C@H](CCCC2CCCCC2)CC(=O)NO)n1
[2]
  logD: 2.6
[3]
  pKa: 9
[4]
  solubility: 0.035 mg/mL (≈ 108 µM)
[5]
  IC50: 0.026 µM
Fibroblast [6]
  Activity: 76%
Fibroblast [7]
  Activity: Dose-dependent effect
Fibroblast [7]; 192 h
  IC50: 2.1 µM
Zone of skin [8]
  TED: 0.3 microg/cm2/h
[9]
  solubility thermodynamic: 13.8 mg/mL (≈ 42500 µM)
Zone of skin [10]
  TED: 1.59 microg/cm2/h
[11]
  IC50: 1.8 µM
[12]
  IC50: 1.5 µM
[13]
  IC50: 2.4 µM
[14]
  IC50: 0.9 µM
[15]
  half-life: 19 min
[16]
  half-life: 9 min
[17]
  half-life: < 2 min
[18]
  half-life: 48 min
[19]
  clearance: 9.42 L/h/kg
[20]
  Vd: 12 L/kg
[21]
  half-life: 90 min
[22]
  clearance: 2.1 L/h/kg
[23]
  Vd: 4.6 L/kg
[24]
  Cmax: 0.11 µg/mL
[25]
  Tmax: 30 min
[26]
  bioavailability: 13%
[27]
  concentration at 2 h: < 0.1 µg/mL
[28]
  concentration at 24 h: 10 µM

## Cc1oc([C@H](CCCC2CCCCC2)CC(=O)NO)nc1C(N)=O
[1]
  IC50: 0.017 µM

## O=C(C[C@@H](CCCC1CCCCC1)c1nc(C(=O)NCc2ccccn2)no1)NO
[1]
  IC50: 0.037 µM

## CN(C)C(=O)c1coc([C@H](CCCC2CCCCC2)CC(=O)NO)n1
[1]
  IC50: 0.045 µM

## CN(Cc1ccccn1)C(=O)c1noc([C@H](CCCC2CCCCC2)CC(=O)NO)n1
[1]
  IC50: 0.04 µM

## CCCNC(=O)c1noc([C@H](CCCC2CCCCC2)CC(=O)NO)n1
[1]
  IC50: 0.032 µM

## O=C(C[C@@H](CCCC1CCCCC1)c1nc(C(=O)N2CCCC2)no1)NO
[1]
  IC50: 0.043 µM

## CN(C)C(=O)c1noc([C@H](CCCC2CCCCC2)CC(=O)NO)n1
[1]
  IC50: 0.01 µM
[2]
  logD: 3.6
[4]
  solubility: 0.9 mg/mL (≈ 2550 µM)
[5]
  IC50: 0.0093 µM
Stromelysin-1
  IC50: 28 µM
Fibroblast [6]
  Activity: 67%
Zone of skin [8]
  TED: 2.6 microg/cm2/h

## O=C(C[C@@H](CCCC1CCCCC1)c1nc(C(=O)N2CCCCC2)no1)NO
[1]
  IC50: 0.026 µM
